# According to PubChem BioAssay:
# Calls of active or inactive are those of the source. Unless noted, no stated cut-off is given here; in the data, active means inhibition above about 30%; inactive means the rest.
# Experiments:
# [1] = reduced viability of SK-BR-3 breast cancer cells – cell-based, 24 h, human, pilot screen (AID 572;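 active means viability at or below 10% of carrier control in both of two separate runs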;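 further: compound exposure lasted between 18 and 24 h rather than exactly 24 h; 100% = carrier-treated control wells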); conditions: SK-BR-3 viability, CellTiter-Glo luminescence, at 10 µM, stronger effect = lower value
# [2] = HUVEC growth inhibition – cell-based, human, primary screen (AID 575;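 active means viability at or below 30% in both replicate assays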;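 further: 100% = median of untreated cell wells with 0.1% DMSO on each plate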); conditions: HUVEC proliferation, CellTiter-Glo luminescence, 72 h; at 10 µM; stronger effect = lower value
# Method in brief: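 Material: primary human umbilical vein endothelial cells / Schedule: 72 h exposure, 37 °C, 5% CO2, 30 min RT equilibration / Signal: ATP-based CellTiter-Glo luminescent read / Read-out basis: percent of median DMSO-control luminescence / Control set: 32 DMSO-only cell-control wells (high), 32 MePR drug-control wells (low) per plate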
# [3] = H69AR cell proliferation blockers – human, duplicate replicates, primary screen (AID 580;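 active means viability at or under a set limit in both replicates, limit being median viability minus 3 SD, cut at about 48% in these data, passing the limit was not always enough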;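 further: 100% = mean luminescence of untreated wells and 0% = no signal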); conditions: H69AR lung tumor cells viability, ATP luminescence, 72 h; at 10 µM; stronger effect = lower value
# [4] = MRP1 drug-resistance reversers in H69AR cells – cell-based, doxorubicin co-treatment, pilot screen (AID 601;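 active means viability loss from added drug above about 55%, and viability with drug at most 40%, in both replicates, limit read from the data, passing the limit was not always enough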); conditions: CellTiter-Glo, 72 h, at 10 µM; for differential viability (reversal): stronger effect = higher value
# [5] = yeast transport mutant growth inhibition pilot in 384-well plates, post-Golgi transport modulator project (AID 636; in the data active means inhibition above about 31%); conditions: absorbance 615 nm, about 18 h, stronger effect = higher value
# [6] = growth suppression of yeast trafficking mutant, preliminary HTS, modulators of trafficking downstream of Golgi apparatus project, 1536-format plate, OD 615 nm (AID 637); conditions: yeast transport mutant growth, absorbance 615 nm, 18 h; stronger effect = higher value
# [7] = H69AR cells + 2 uM doxorubicin, measured here: viability with 2 uM doxorubicin, stronger effect = lower value
# [8] = H69AR cells, compound alone cytotoxicity
SMILES,viability [1],viability [2],viability [3],differential viability (reversal) ([4]; H69AR cells + 2 uM doxorubicin),"viability [4, 7]","viability [4, 8]",inhibition [5],inhibition [6]
O=C(CSc1nc2ccccc2c(=O)n1Cc1ccco1)NCc1ccccc1,72% (inactive),82.6% (inactive),89.4% (inactive),3.12% (inactive),86.3%,89.4%,-8.63% (inactive),0.73% (inactive)
CC(=O)N=c1sc(S(N)(=O)=O)nn1C,84% (inactive),77.6% (inactive),93.9% (inactive),21.1% (inactive),72.8%,93.9%,0.39% (inactive),3.17% (inactive)
CC1(C)CC(=O)C=C(NC2CCS(=O)(=O)C2)C1 (centres undefined),97% (inactive),107% (inactive),91.3% (inactive),-0.825% (inactive),92.2%,91.3%,0% (inactive),6.89% (inactive)
O=S(=O)(NCc1ccccn1)c1ccc2c(c1)OCCO2,115% (inactive),114% (inactive),109% (inactive),0.755% (inactive),108%,109%,-0.81% (inactive),0.18% (inactive)
Clc1ccc(Cl)c(-c2nn3c(Cn4cnc5ccccc54)nnc3s2)c1,78% (inactive),98.5% (inactive),102% (inactive),6.11% (inactive),96%,102%,-6.3% (inactive),-0.18% (inactive)
COc1ccc(NC(=O)Cn2nnc(-c3ccccc3F)n2)cc1Cl,116% (inactive),104% (inactive),95.5% (inactive),3.27% (inactive),92.3%,95.5%,-8.22% (inactive),0.18% (inactive)
Cn1nnnc1SCC1=C(C(=O)O)N2C(=O)[C@@H](NC(=O)[C@H](O)c3ccccc3)[C@H]2SC1,132% (inactive),82.9% (inactive),99.2% (inactive),2.56% (inactive),96.6%,99.2%,-1.3% (inactive),0.33% (inactive)
CC(C)c1nc(NCC2CCCO2)c(C#N)c2c1COC(C)(C)C2 (centres undefined),95% (inactive),74.9% (inactive),89.1% (inactive),4.7% (inactive),84.4%,89.1%,-9.86% (inactive),13.9% (inactive)
O=C(Nc1cccnc1)Nc1ccc(F)c(Cl)c1,82% (inactive),86.6% (inactive),105% (inactive),4.77% (inactive),100%,105%,-2.19% (inactive),12% (inactive)
CCc1nc2sc3ccccc3c(=O)c2c(=O)n1Cc1ccco1,73% (inactive),82.6% (inactive),77% (inactive),2.49% (inactive),74.5%,77%,-3.77% (inactive),0.98% (inactive)
C=CCn1c(SCn2nnc3ccccc3c2=O)nnc1-c1ccc(Br)cc1,97% (inactive),94.2% (inactive),89.1% (inactive),7.09% (inactive),82%,89.1%,43.2% (active),31.6% (active)
CC(C)Sc1nc(N2CCCC2)c2c(c1C#N)CC(C)(C)OC2,90% (inactive),71.2% (inactive),80.2% (inactive),42.7% (inactive),37.5%,80.2%,-2.88% (inactive),-4.84% (inactive)
CN(C)C(=O)Oc1ccc[n+](C)c1,92% (inactive),102% (inactive),87% (inactive),5.36% (inactive),81.6%,87%,-1.17% (inactive),-2.33% (inactive)
CC(C)CCNC(=O)C(C)N(Cc1ccc(F)cc1)C(=O)c1ccc(CN2CCCCC2)o1 (centres undefined),72% (inactive),108% (inactive),95.4% (inactive),-0.095% (inactive),95.5%,95.4%,-5.95% (inactive),-2.91% (inactive)
CCOC(=O)Cc1nnc(Nc2cccc(O)c2)c2ccccc12,98% (inactive),95.4% (inactive),106% (inactive),20.6% (inactive),85.8%,106%,-3.65% (inactive),0% (inactive)
COc1ccc(C(=O)Nc2nc(C)c(C(=O)N(C)C)s2)cc1OC,70% (inactive),91% (inactive),94.9% (inactive),10.6% (inactive),84.3%,94.9%,-8.63% (inactive),4.52% (inactive)
Brc1c(NC2=NCCN2)ccc2nccnc12,105% (inactive),106% (inactive),95% (inactive),-7.09% (inactive),102%,95%,-0.39% (inactive),15.3% (inactive)
O=C(CCNS(=O)(=O)c1ccc(Br)s1)N1CCCCC1,90% (inactive),107% (inactive),94.2% (inactive),7.65% (inactive),86.5%,94.2%,-6.03% (inactive),-4.19% (inactive)
